Compounds with a hit are over-represented: about 2.1% of the library has one in this group of screens.
CXCR6 inh – inhibitors of human CXCR6 receptor | CHO-K1 PathHunter CXCR6 beta-arrestin, luminescence | inhibition, % at 20 µM | actives 0.36% (n = 360,000); in the data active = inhibition above about 34%, passing the limit was not always enough;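 note: antagonist mode with CXCL16 agonist at 10 nM final; 0% = 10 nM CXCL16 with DMSO and 100% = unstimulated wells without agonist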
Target sequence (O00574 whole entry, looked up): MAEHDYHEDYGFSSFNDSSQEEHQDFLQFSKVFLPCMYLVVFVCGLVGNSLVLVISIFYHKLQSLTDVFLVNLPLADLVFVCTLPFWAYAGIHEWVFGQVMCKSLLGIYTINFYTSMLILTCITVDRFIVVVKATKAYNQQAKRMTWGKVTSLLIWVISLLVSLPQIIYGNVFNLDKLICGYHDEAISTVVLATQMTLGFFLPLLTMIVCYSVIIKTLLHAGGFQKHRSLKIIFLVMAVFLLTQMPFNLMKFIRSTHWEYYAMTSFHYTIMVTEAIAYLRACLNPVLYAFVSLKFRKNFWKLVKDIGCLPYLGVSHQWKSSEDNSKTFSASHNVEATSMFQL
APJ antagonist – blocks the human apelin receptor APJ | P35414 | actives 0.32% (n = 330,000) | CHO-K1 APJ beta-arrestin complementation, luminescence | inhibition, % at 20 µM;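 active = inhibition above about 40% at 20 µM, limit read from the data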;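 note: cells challenged with 10 nM apelin-13 agonist together with compound; plate controls were apelin-13 plus DMSO wells for no effect and DMSO wells lacking apelin-13 for full effect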
Target sequence (P35414 whole entry, looked up): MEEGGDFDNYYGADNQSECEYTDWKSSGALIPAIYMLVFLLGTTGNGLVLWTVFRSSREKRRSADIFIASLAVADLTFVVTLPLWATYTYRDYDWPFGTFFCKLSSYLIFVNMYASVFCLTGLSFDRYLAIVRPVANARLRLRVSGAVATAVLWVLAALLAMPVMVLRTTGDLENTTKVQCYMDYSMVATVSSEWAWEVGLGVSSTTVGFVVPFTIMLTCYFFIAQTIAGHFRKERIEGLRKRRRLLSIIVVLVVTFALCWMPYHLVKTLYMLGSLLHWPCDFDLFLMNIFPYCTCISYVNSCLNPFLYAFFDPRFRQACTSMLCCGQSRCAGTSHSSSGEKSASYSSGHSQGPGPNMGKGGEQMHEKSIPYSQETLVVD
CCR6 antagonist – blocks CCL20-driven beta-arrestin recruitment at human CCR6; P51684; CHO-K1 CCR6 PathHunter beta-arrestin, luminescence, CCL20-stimulated; inhibition, % at 20 µM; actives 0.49% (n = 340,000); AID 493098;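 active = compounds whose inhibition of the agonist-driven luminescence signal at 20 µM reaches about 50%, limit read from the data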;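 note: cells stimulated with CCL20 at 14 nM final; plate controls were DMSO with CCL20 for no effect and DMSO without agonist for full effect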
APJ agonist – activates the human apelin receptor APJ; activation, % at 20 µM; CHO-K1 APJ PathHunter beta-arrestin, luminescence; 0% DMSO wells, 100% apelin; AID 2520; actives 0.11% (n = 330,000); P35414;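 active = activation more than six SD over the plate average, tested at 20 µM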;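 note: 0% = DMSO alone and 100% = apelin-13 at 10 nM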
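assay system = CHO-K1 APJ beta-arrestin complementation cell line | input = cell density 1000 per well | dosing = compound 20 µM once, DMSO 1% | timing = compound 90 min 25 °C, reagent 1 h | measured by = luminescence from split beta-galactosidase complementation, Galacton Star/Emerald II substrate | read-out basis = APJ agonist activity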
EBI2 block – antagonists of human EBI2 receptor; P32249; EBI2 beta-arrestin recruitment, luminescence, 7a,25-OHC stimulated; inhibition, % at 5 µM; actives 0.81% (n = 360,000); AID 651636; in the data active = inhibition above about 38%;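 note: enzyme fragment complementation signal reports receptor beta-arrestin coupling in cells; 0% = agonist plus DMSO wells and 100% = wells without agonist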
m5-HT2A agonist – agonists of mouse serotonin 5-HT2A receptor (HTR2A) | activation, % at 7.6 µM | CHO-K1 mHTR2A beta-arrestin complementation, luminescence; percent of 30 µM serotonin response | P35363 | AID 624169 | actives 0.66% (n = 360,000);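 active = activation above a run cutoff, the mean activation of all tested compounds plus 3 SD, cut at about 14% in these data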;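 note: 0% = plate median of compound wells and 100% = 30 µM serotonin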
EBI2 conf – EBI2 (human) antagonism, single concentration confirmation; actives 29% (n = 2,400); shares compounds with EBI2 block; EBI2 beta-arrestin luminescence, 7a,25-OHC antagonism; inhibition, % at 5 µM; AID 651997;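 active = inhibition of at least 50%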
EBI2 ag – activates EBI2, counter-screen for EBI2 antagonists | shares compounds with EBI2 block | EBI2-expressing cells, agonist mode, luminescence, 60 min; 0% vehicle, 100% 7α,25-dihydroxycholesterol control | activation, % at 5 µM | 2,400 tested, under 10 active | AID 652000;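 active = activation of at least 50%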
bGal counter – inhibits E. coli beta-galactosidase, counter-screen for EBI2 antagonists | shares compounds with EBI2 block | actives 1% (n = 2,400) | AID 652176 | purified beta-galactosidase, luminescent Galacton Star, 15 min | inhibition, % at 5 µM;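 active = replicate-average signal at least 3 plate SD below neutral wells, shown as high inhibition, flagging enzyme-inhibiting false positives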;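 note: 0% = DMSO wells with enzyme and 100% = wells lacking enzyme; higher means stronger loss of beta-gal luminescence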
Numbers without * were called inactive; nt = no result shown.

SMILES	CXCR6 inh	APJ antagonist	CCR6 antagonist	APJ agonist	EBI2 block	m5-HT2A agonist	EBI2 conf	EBI2 ag	bGal counter
COc1ccc(NC(=O)c2ccc3c(c2)C(=O)N(CC2CCCO2)C3=O)cc1 (stereo unspecified)	-5.1	8.6	-0.1	1.0	79.7*	-2.1	49.9	0.9	6.9
CCc1nc2ccc(C(=O)Nc3cccc(OC)c3)cn2c1N(CC)Cc1cccc(Br)c1	12.8	nt	nt	nt	12.6	-0.2	nt	nt	nt
COc1ccc(N(CC(=O)NCCSc2ccccc2)S(C)(=O)=O)cc1	3.1	10.8	4.3	-1.9	62.7*	-4.5	39.8	-0.1	-11.8
Nc1cccc2c(O)cccc12	-9.1	-23.2	-10.8	5.3	-2.2	-2.8	nt	nt	nt
O=C(c1cc2ccccc2oc1=O)N1CCN(c2ncccn2)CC1	2.7	-10.1	2.9	5.1	-2.0	0.5	nt	nt	nt
CCCCn1c(N)c(N(CCC(C)C)C(=O)c2cccc(-n3cnnn3)c2)c(=O)[nH]c1=O	-7.4	10.9	3.9	-4.5	-13.2	0.3	nt	nt	nt
COc1ccc(S(=O)(=O)NNS(=O)(=O)c2ccc(OC)c(OC)c2)cc1OC	-0.3	nt	nt	nt	-3.1	7.1	nt	nt	nt
COc1cccc(N(CC(=O)NCCSc2ccc(Cl)cc2)S(C)(=O)=O)c1	-1.3	3.7	1.4	1.2	87.1*	-7.2	68.8*	1.4	9.3
CCN1C(=O)c2ccc(C(=O)Nc3ccc4c(c3)OCO4)cc2C1=O	1.2	6.2	8.6	-4.2	49.2*	4.3	18.7	1.0	-14.7
COc1ccc(OCC(O)CN2CCC(CN3C(=O)c4cccc5cccc(c45)C3=O)CC2)cc1 (stereo unspecified)	-13.7	2.6	22.4	-5.6	43.7*	-10.2	20.4	0.9	6.2
COc1ccc(-c2noc(CSc3nnc(Cc4ccccc4)n3-c3ccc(Cl)cc3)n2)cc1	19.2	-16.3	22.7	-5.3	38.9*	1.0	14.2	0.2	1.7
CC(C)Sc1nc(-c2cccs2)nc2cc(Cl)ccc12	-1.2	nt	nt	nt	-19.7	4.3	nt	nt	nt
CN(C)C(=O)CCc1ccc2c3c([nH]c2c1)[C@]1(CCc2ccccc2)[C@@H](C(=O)N2CCCCC2)C[C@H](CC(=O)NCc2cccc(C(F)(F)F)c2)C(=O)N1CC3	8.6	nt	13.9	nt	42.4*	0.5	33.2	-1.2	-22.7
COc1cccc(NC(=O)c2ccc3c(c2)C(=O)N(CC2CCCO2)C3=O)c1 (stereo unspecified)	-3.3	1.0	1.3	-2.1	60.1*	0.9	32.0	0.4	8.3
c1ccc(-c2cc3nc(NCC4CC4)nc(NCC4CCCCC4)c3s2)cc1	7.5	nt	nt	nt	56.2*	-7.6	37.6	1.9	5.4
CCn1cc(C(c2ccccc2)C(C(C)=O)[N+](=O)[O-])c2ccccc21 (stereo unspecified)	-8.2	5.8	-1.6	-4.2	-0.1	-2.4	nt	nt	nt
CN1CCN(C(=O)/C=C/c2ccc(Cl)c(Cl)c2)CC1	3.7	7.3	8.9	-5.0	91.9*	-0.1	60.7*	2.2	3.9
O=C(COc1ccccc1)Nc1ccc2c(c1)C(=O)N(CC1CCCO1)C2=O (stereo unspecified)	-3.2	-4.3	6.2	-3.8	45.0*	1.6	20.9	-0.3	8.2
Cc1cc(Cl)ccc1OCCCC(=O)N1CCN(S(=O)(=O)c2ccccc2)CC1	-2.6	0.0	10.4	-3.1	62.6*	10.1	35.8	-1.2	5.1
CCOC(=O)c1ccc(S(=O)(=O)N2CCN(C(=O)c3cc(=O)c4ccccc4o3)CC2)cc1	7.9	1.2	11.3	-3.0	59.8*	1.8	27.0	0.2	6.7
COc1ccccc1N1CCN(C(=O)c2oc3cc(C)c(C)cc3c2C)CC1	-3.8	nt	12.4	nt	59.4*	0.6	31.8	0.5	8.3
C(=C\c1nccc2c1[nH]c1ccccc12)/c1ccccc1	-9.9	5.9	-19.6	0.5	55.0*	-1.1	34.8	2.4	-1.6
CC(=O)Nc1ccc(NC(=O)c2ccco2)cc1	-5.3	-3.8	0.0	-4.0	-22.0	-3.1	nt	nt	nt
N#Cc1ccc(OCC(O)CN2CCN(C(c3ccccc3)c3ccccc3)CC2)cc1 (stereo unspecified)	3.5	2.5	9.5	-1.4	88.6*	-16.9	58.9*	-0.9	-11.0
Cc1ccc(CN2CCC(c3cc(-c4ccc(Cl)cc4)n[nH]3)CC2)cc1	1.2	-26.4	20.9	1.8	64.7*	-0.5	40.5	1.7	5.1
SMILES	CXCR6 inh	APJ antagonist	CCR6 antagonist	APJ agonist	EBI2 block	m5-HT2A agonist	EBI2 conf	EBI2 ag	bGal counter
O=C(CNC(=O)c1ccc(S(=O)(=O)N2CCCC2)cc1)N/N=C/c1ccc(Cl)cc1Cl	-7.6	-4.3	11.4	-2.6	75.0*	2.5	47.5	0.8	2.5
O=C(COc1ccc2c3c(c(=O)oc2c1)CCC3)Nc1ccccn1	5.0	12.0	12.3	-3.1	0.2	-1.8	nt	nt	nt
O=C(/C=C/c1ccccc1)N1CCN(Cc2nc3ccccc3c(=O)[nH]2)CC1	-1.3	-18.6	-1.4	-3.2	72.2*	0.5	75.0*	-0.1	5.1
O=C(c1cc2ccccc2o1)N1CCN(c2ncccn2)CC1	-2.5	-0.7	5.3	-4.1	59.0*	1.8	33.8	-0.8	-11.1
COc1ccc(N(C)C(=O)c2cc3c(s2)-c2ccccc2OC3)c(OC)c1	5.2	21.0	23.1	-3.4	3.8	-1.3	nt	nt	nt
CCc1ccc(S(=O)(=O)/N=C2\C=CC(=O)c3ccccc32)cc1	nt	-33.4	nt	5.3	nt	nt	nt	nt	nt
Cc1ccc(S(=O)(=O)N2CCN(C(=O)CCC(=O)NCCc3ccc(F)cc3)CC2)cc1	-3.8	-0.6	8.2	-2.8	-12.8	-1.5	nt	nt	nt
COc1cc2c(cc1OC)CN(C(=O)CNS(=O)(=O)c1ccc(C)c(C)c1)CC2	-1.9	1.7	1.1	-1.1	3.7	0.9	nt	nt	nt
O=[N+]([O-])c1ccc(/C=N/Nc2nc(NCc3ccccc3)nc(N3CCOCC3)n2)cc1	-1.1	-7.7	-8.6	-0.4	3.4	-3.1	nt	nt	nt
O=C(c1cc2cc(Br)ccc2o1)N1CCN(c2ccccc2)CC1	-6.6	10.0	7.7	-3.4	53.2*	-3.5	37.2	1.2	7.7
C(=NOCc1ccccc1)c1cccnc1	-1.2	nt	-4.1	nt	5.1	4.2	nt	nt	nt
